Assay results taken from ChEMBL document CHEMBL1671666, “Anti-human immunodeficiency virus activity, cross-resistance, cytotoxicity, and intracellular pharmacology of the 3'-azido-2',3'-dideoxypurine nucleosides” (Antimicrob Agents Chemother, 2009).

Columns and labels:
[1] = target: Human immunodeficiency virus type 1 reverse transcriptase (Human immunodeficiency virus 1) (UniProt Q72547); test: Ratio of Kpol to Kd for HIV1 reverse transcriptase
How it was run: (§1)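 Pre-steady-state rapid quench with purified WT HIV-1 RT. Quenched with 0.5 M EDTA between 10 ms and 30 min. Products resolved on 7 M urea-16% polyacrylamide gels. Gives kpol and Kd; selectivity = (kpol/Kd)dNTP/(kpol/Kd)NRTI-TP. At least three independent experiments, mean ± SD.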

[2] = target: Human immunodeficiency virus type 1 reverse transcriptase (Human immunodeficiency virus 1, UniProt Q72547); test: Binding affinity to HIV1 reverse transcriptase; how it was run: as §1
[3] = target: Human immunodeficiency virus type 1 reverse transcriptase (Human immunodeficiency virus 1) (UniProt Q72547); test: Selectivity, ratio of Kpol to Kd for dCTP to Kpol to Kd for compound at HIV1 reverse transcriptase; how it was run: as §1
[4] = target: Human immunodeficiency virus type 1 reverse transcriptase (Human immunodeficiency virus 1) (UniProt Q72547); test: Activity at HIV1 reverse transcriptase measured after 30 mins; how it was run: as §1
[5] = system: Human immunodeficiency virus 1; test: Antiviral activity against HIV1 infected in human HeLa P4/R5 cells assessed as inhibition of viral replication; assay type: functional, organism-based; settings: Human immunodeficiency virus 1, HeLa
How it was run: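 Single-cycle assay in P4/R5 HeLa cells carrying an HIV LTR-driven, Tat-activated β-galactosidase gene. Cells kept in phenol red-free DMEM with 10% FBS and 0.5 μg/ml puromycin. Virus stock titred on these cells by threefold endpoint dilution (Reed-Muench). At least three independent experiments.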

[6] = system: Human immunodeficiency virus 1; test: Antiviral activity against HIV1 harboring reverse transcriptase M184V mutant infected in human HeLa P4/R5 cells assessed as inhibition of viral replication; assay type: functional, organism-based; settings: Human immunodeficiency virus 1, HeLa
How it was run: (§2)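 Single-replication-cycle assay in P4/R5 cells: HeLa stably carrying a Tat-activated β-galactosidase gene under an HIV LTR promoter, grown in phenol red-free DMEM with 10% FBS and 0.5 μg/ml puromycin. Virus stocks were titred in P4/R5 cells by threefold endpoint dilution (Reed–Muench).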

[7] = system: Human immunodeficiency virus 1; test: Antiviral activity against HIV1 infected in human MT2 cells assessed as inhibition of viral replication; assay type: functional, organism-based; settings: Human immunodeficiency virus 1, MT2
[8] = system: Human immunodeficiency virus 1; test: Ratio of IC50 for HIV1 harboring reverse transcriptase L74V mutant infected in human HeLa P4/R5 cells to wild type HIV1 infected in human HeLa P4/R5 cells; assay type: functional; how it was run: as §2
[9] = system: Human immunodeficiency virus 1; test: Antiviral activity against HIV1 harboring reverse transcriptase K65R mutant infected in human HeLa P4/R5 cells assessed as inhibition of viral replication; assay type: functional, organism-based; settings: Human immunodeficiency virus 1, HeLa; how it was run: as §2
[10] = system: Human immunodeficiency virus 1; test: Ratio of IC50 for HIV1 harboring reverse transcriptase M184V mutant infected in human HeLa P4/R5 cells to wild type HIV1 infected in human HeLa P4/R5 cells; assay type: functional; how it was run: as §2
[11] = system: Human immunodeficiency virus 1; test: Antiviral activity against HIV1 infected in human PBMC assessed as inhibition of viral replication; assay type: functional, organism-based
How it was run: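 PBMC from healthy seronegative donors, isolated on a Ficoll-Hypaque gradient and stimulated with PHA for 2-3 days before infection. At least three independent experiments.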

[12] = system: Human immunodeficiency virus 1; test: Antiviral activity against HIV1 harboring reverse transcriptase L74V mutant infected in human HeLa P4/R5 cells assessed as inhibition of viral replication; assay type: functional, organism-based; settings: Human immunodeficiency virus 1, HeLa; how it was run: as §2
[13] = system: Human immunodeficiency virus 1; test: Ratio of IC50 for HIV1 harboring reverse transcriptase K65R mutant infected in human HeLa P4/R5 cells to wild type HIV1 infected in human HeLa P4/R5 cells; assay type: functional; how it was run: as §2
[14] = system: HepG2; test: Mitochondrial toxicity in human HepG2 cells assessed as percent lactic acid production at 10 uM after 14 days by real-time PCR relative to beta-actin DNA; assay type: cell-based; settings: hepg2, 336 h
How it was run: (§3)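 HepG2 cells cultured 14 days with 10 or 100 μM NRTI. Lactic acid quantified with a D-/L-lactic acid enzymatic test kit and expressed relative to β-actin DNA and to untreated control.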

[15] = system: HepG2; test: Mitochondrial toxicity in human HepG2 cells assessed as percent lactic acid production at 100 uM after 14 days by real-time PCR relative to beta-actin DNA; assay type: cell-based; settings: hepg2, 336 h; how it was run: as §3
[16] = system: HepG2; test: Mitochondrial toxicity in human HepG2 cells assessed as percent mitochondrial DNA production at 10 uM after 14 days by real-time PCR relative to control; assay type: cell-based; settings: hepg2, 336 h
How it was run: (§4)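 Low-passage HepG2 cells seeded at 5,000 cells/well on collagen-coated plates and cultured 14 days with 10 or 100 μM NRTI. mtDNA and β-actin DNA quantified by real-time PCR in duplicate; mtDNA normalized to β-actin and expressed relative to untreated cells. At least two independent experiments; ranges given.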

[17] = system: mitochondrial DNA; test: Mitochondrial toxicity in human HepG2 cells assessed as percent inhibition of mitochondrial DNA at 10 uM after 14 days by real-time PCR; assay type: cell-based; how it was run: as §4
[18] = system: HepG2; test: Mitochondrial toxicity in human HepG2 cells assessed as percent mitochondrial DNA production at 100 uM after 14 days by real-time PCR relative to control; assay type: cell-based; settings: hepg2, 336 h; how it was run: as §4
[19] = system: beta-actin DNA; test: Mitochondrial toxicity in human HepG2 cells assessed as percent inhibition of beta-actin DNA at 100 uM after 14 days by real-time PCR; assay type: cell-based; how it was run: as §4
[20] = system: mitochondrial DNA; test: Mitochondrial toxicity in human HepG2 cells assessed as percent inhibition of mitochondrial DNA at 100 uM after 14 days by real-time PCR; assay type: cell-based; how it was run: as §4
[21] = system: beta-actin DNA; test: Mitochondrial toxicity in human HepG2 cells assessed as percent inhibition of beta-actin DNA at 10 uM after 14 days by real-time PCR; assay type: cell-based; how it was run: as §4
[22] = target: Human immunodeficiency virus type 1 reverse transcriptase (Human immunodeficiency virus 1) (UniProt Q72547); test: Selectivity, ratio of Kpol to Kd for TTP to Kpol to Kd for compound at HIV1 reverse transcriptase; how it was run: as §1
[23] = system: Human immunodeficiency virus 1; test: Antiviral activity against HIV1 harboring reverse transcriptase Q151M mutant infected in human HeLa P4/R5 cells assessed as inhibition of viral replication; assay type: functional, organism-based; settings: Human immunodeficiency virus 1, HeLa; how it was run: as §2
[24] = system: Human immunodeficiency virus 1; test: Antiviral activity against HIV1 harboring reverse transcriptase M41L/L210W/T215Y mutant infected in human HeLa P4/R5 cells assessed as inhibition of viral replication; assay type: functional, organism-based; settings: Human immunodeficiency virus 1, HeLa; how it was run: as §2
[25] = system: Human immunodeficiency virus 1; test: Antiviral activity against HIV1 harboring reverse transcriptase diserine insert between residues 69 and 70 infected in human HeLa P4/R5 cells assessed as inhibition of viral replication; assay type: functional, organism-based; settings: Human immunodeficiency virus 1, HeLa; how it was run: as §2
[26] = Cytotoxicity against human CEM cells after 2 to 4 days by MTT assay; assay type: cell-based; settings: CEM cells (CCRF-CEM)
How it was run: (§5)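 Log-phase cells seeded at 5 × 10³ to 5 × 10⁴ cells/well with 10-fold serial compound dilutions. Incubated 2-4 days; viability read by MTT staining. CC50 from concentration-response curves by the median effect method. Mean of at least three independent experiments.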

[27] = Cytotoxicity against human PBMC after 2 to 4 days by MTT assay; assay type: cell-based; how it was run: as §5
[28] = system: Human immunodeficiency virus 1; test: Antiviral activity against HIV1 harboring reverse transcriptase M41L/D67N/K70R/T215F/K219Q mutant infected in human HeLa P4/R5 cells assessed as inhibition of viral replication; assay type: functional, organism-based; settings: Human immunodeficiency virus 1, HeLa; how it was run: as §2
[29] = system: Human immunodeficiency virus 1; test: Antiviral activity against HIV1 harboring reverse transcriptase D67N/K70R/T215F/K219Q mutant infected in human HeLa P4/R5 cells assessed as inhibition of viral replication; assay type: functional, organism-based; settings: Human immunodeficiency virus 1, HeLa; how it was run: as §2
[30] = system: Human immunodeficiency virus 1; test: Antiviral activity against HIV1 harboring reverse transcriptase M41L/D67N/K70R/L210W/T215Y/K219Q mutant infected in human HeLa P4/R5 cells assessed as inhibition of viral replication; assay type: functional, organism-based; settings: Human immunodeficiency virus 1, HeLa; how it was run: as §2
[31] = Cytotoxicity against human HeLa P4/R5 cells
[32] = Cytotoxicity against african green monkey Vero cells after 2 to 4 days by MTT assay; assay type: cell-based; settings: chlorocebus sabaeus; how it was run: as §5
[33] = Cytotoxicity against human MT2 cells after 2 to 4 days by MTT assay; assay type: cell-based; how it was run: as §5

Ratio [1] | Kd [2] | Activity [4] | Structure (SMILES) | IC50 [5] | IC50 [7] | IC50 [9] | IC50 [11] | also measured
4.2 µM⁻¹ s⁻¹ | 2200 nM | 9.2 s⁻¹ | Cc1cn([C@H]2C[C@H](O)[C@@H](COP(=O)(O)OP(=O)(O)OP(=O)(O)O)O2)c(=O)[nH]c1=O [DEOXYTHYMIDINE_TRIPHOSPHATE] |  |  |  |  | 
1.6 µM⁻¹ s⁻¹ | 2700 nM | 4.3 s⁻¹ | Cc1cn([C@H]2C=C[C@@H](COP(=O)(O)OP(=O)(O)OP(=O)(O)O)O2)c(=O)[nH]c1=O [STAVUDINE TRIPHOSPHATE] |  |  |  |  | Selectivity ratio [22]: 2.6

The remaining lines, values behind:

Structure (SMILES) | Ratio [1] | Kd [2] | Activity [4] | IC50 [5] | IC50 [7] | IC50 [9] | IC50 [11] | also measured
Nc1ccn([C@H]2CC[C@@H](COP(=O)(O)OP(=O)(O)OP(=O)(O)O)O2)c(=O)n1 [DDCTP] | 0.2 µM⁻¹ s⁻¹ | 2700 nM | 0.4 s⁻¹ |  |  |  |  | Selectivity ratio [3]: 6.7
Nc1nc2c(ncn2[C@H]2C[C@H](O)[C@@H](COP(=O)(O)OP(=O)(O)OP(=O)(O)O)O2)c(=O)[nH]1 [DEOXYGUANOSINE TRIPHOSPHATE] | 1.8 µM⁻¹ s⁻¹ | 4200 nM | 7.5 s⁻¹ |  |  |  |  | 
O=c1[nH]cnc2c1ncn2[C@H]1CC[C@@H](CO)O1 [DIDANOSINE] |  |  |  | 2300 nM | 490 nM | 6300 nM | 100 nM | IC50 [6]: 4600 nM; Ratio IC50 [8]: 3.6; Ratio IC50 [10]: 2; IC50 [12]: 8300 nM; Ratio IC50 [13]: 2.7
Nc1nc(=O)n([C@@H]2CS[C@H](CO)O2)cc1F [EMTRICITABINE] |  |  |  | 170 nM | 44 nM |  | 1 nM | 
Nc1ccn([C@@H]2CS[C@H](CO)O2)c(=O)n1 [LAMIVUDINE] |  |  |  | 780 nM | 600 nM | 60500 nM | 30 nM | IC50 [6]: > 60000 nM; Activity [14]: 105%; Activity [15]: 416%; Ratio IC50 [10]: >75; Activity [16]: 119%; inhibition at 336 h, 10 µM [17]: < 1%; Activity [18]: 0.6%; inhibition at 336 h, 100 µM [19]: 94.3%; inhibition at 336 h, 100 µM [20]: 100%; inhibition at 336 h, 10 µM [21]: < 1%; Ratio IC50 [13]: 77
Cc1cn([C@H]2C=C[C@@H](CO)O2)c(=O)[nH]c1=O [STAVUDINE] |  |  |  | 5700 nM | 1900 nM |  | 100 nM | 
CC(C)OC(=O)OCOP(=O)(CO[C@H](C)Cn1cnc2c(N)ncnc21)OCOC(=O)OC(C)C.O=C(O)/C=C/C(=O)O [TENOFOVIR DISOPROXIL FUMARATE] |  |  |  | 4700 nM | 540 nM | 11400 nM | 14 nM | Ratio IC50 [13]: 2.5
Nc1ccn([C@H]2CC[C@@H](CO)O2)c(=O)n1 [ZALCITABINE] |  |  |  | 1400 nM | 130 nM |  | 200 nM | Activity [14]: 170%; Activity [16]: 0.3%; inhibition at 336 h, 10 µM [17]: 99.9%; inhibition at 336 h, 10 µM [21]: 61.4%
Cc1cn([C@H]2C[C@H](N=[N+]=[N-])[C@@H](CO)O2)c(=O)[nH]c1=O [ZIDOVUDINE] |  |  |  | 190 nM | 31 nM | 210 nM |  | IC50 [23]: 214000 nM; IC50 [24]: 10400 nM; IC50 [25]: 205000 nM; IC50 [6]: 180 nM; CC50 [26]: 86200 nM; CC50 [27]: > 100000 nM; IC50 [28]: 96700 nM; IC50 [29]: 11900 nM; IC50 [30]: 58600 nM; CC50 [31]: > 270000 nM; CC50 [32]: > 100000 nM; IC50 [12]: 210 nM; CC50 [33]: 150000 nM
